# Reference: ChEMBL document CHEMBL5058577, “EUbOPEN Chemogenomics Library 2 (Multiplex)” (2022)
# System: U2OS
# Experiment: Multiplex assay against U2OS
# Assay type: toxicity, cell-based
# Conditions: human
# Summary of the method: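 Live cells were stained at seeding with Hoechst33342, BioTracker Green Microtubule Cytoskeleton Dye, MitoTracker Red and Annexin V Alexa Fluor 680, then imaged on a CQ1 microscope at 37°C and 5% CO2 after compound addition. CellPathfinder machine-learning gating split cells into Hoechst high-intensity objects or normal cells. Normal cells were split into healthy, pyknosed or fragmented nuclei, and pyknosed cells into mitotic or apoptotic. Tubulin, mitochondrial-mass and membrane-permeability phenotypes are per cents of healthy-nucleus cells.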
# [1] = 12 h, 1 µM, compound concentration 1 uM, replicate 1
# [2] = 12 h, 1 µM, compound concentration 1 uM, replicate 2
# [3] = 12 h, 10 µM, compound concentration 10 uM, replicate 1
# [4] = 12 h, 10 µM, compound concentration 10 uM, replicate 2
# [5] = 24 h, 1 µM, compound concentration 1 uM, replicate 1
# [6] = 24 h, 1 µM, compound concentration 1 uM, replicate 2
# [7] = 24 h, 10 µM, compound concentration 10 uM, replicate 1
# [8] = 24 h, 10 µM, compound concentration 10 uM, replicate 2
# [9] = 48 h, 1 µM, compound concentration 1 uM, replicate 1
# [10] = 48 h, 1 µM, compound concentration 1 uM, replicate 2
# [11] = 48 h, 10 µM, compound concentration 10 uM, replicate 1
# [12] = 48 h, 10 µM, compound concentration 10 uM, replicate 2
smiles,measurement,setting,value
CN[C@@H](C)C(=O)N[C@H](C(=O)N1CCC[C@H]1C(=O)Nc1snnc1-c1ccccc1)C1CCCCC1 [GDC-0152],Population Apoptotic (%),[1],60%
same,Population Fragmented Nuclei (%),[1],25%
same,Population Healthy Nuclei (%),[1],61%
same,Population Hoechst High Intensity Objects (%),[1],5%
same,Population Membrane Permeable-Phenotype (%),[1],51%
same,Population Mitochondria Different-Phenotype (%),[1],24%
same,Population Mitotic Cells (%),[1],39%
same,Population Normal (%),[1],94%
same,Population Pyknosed Nuclei (%),[1],13%
same,Population Tubulin-Different-Phenotype (%),[1],47%
same,Total Cell Count,[1],176
same,Population Apoptotic (%),[2],89%
same,Population Fragmented Nuclei (%),[2],21%
same,Population Healthy Nuclei (%),[2],60%
same,Population Hoechst High Intensity Objects (%),[2],11%
same,Population Membrane Permeable-Phenotype (%),[2],50%
same,Population Mitochondria Different-Phenotype (%),[2],38%
same,Population Mitotic Cells (%),[2],10%
same,Population Normal (%),[2],88%
same,Population Pyknosed Nuclei (%),[2],17%
same,Population Tubulin-Different-Phenotype (%),[2],52%
same,Total Cell Count,[2],121
same,Population Apoptotic (%),[3],72%
same,Population Fragmented Nuclei (%),[3],39%
same,Population Healthy Nuclei (%),[3],44%
same,Population Hoechst High Intensity Objects (%),[3],4%
same,Population Membrane Permeable-Phenotype (%),[3],65%
same,Population Mitochondria Different-Phenotype (%),[3],61%
same,Population Mitotic Cells (%),[3],27%
same,Population Normal (%),[3],95%
same,Population Pyknosed Nuclei (%),[3],16%
same,Population Tubulin-Different-Phenotype (%),[3],76%
same,Total Cell Count,[3],208
same,Population Apoptotic (%),[4],70%
same,Population Fragmented Nuclei (%),[4],18%
same,Population Healthy Nuclei (%),[4],65%
same,Population Hoechst High Intensity Objects (%),[4],5%
same,Population Membrane Permeable-Phenotype (%),[4],73%
same,Population Mitochondria Different-Phenotype (%),[4],70%
same,Population Mitotic Cells (%),[4],29%
same,Population Normal (%),[4],94%
same,Population Pyknosed Nuclei (%),[4],15%
same,Population Tubulin-Different-Phenotype (%),[4],91%
same,Total Cell Count,[4],114
same,Population Apoptotic (%),[5],72%
same,Population Fragmented Nuclei (%),[5],21%
same,Population Healthy Nuclei (%),[5],55%
same,Population Hoechst High Intensity Objects (%),[5],5%
same,Population Membrane Permeable-Phenotype (%),[5],20%
same,Population Mitochondria Different-Phenotype (%),[5],18%
same,Population Mitotic Cells (%),[5],27%
same,Population Normal (%),[5],94%
same,Population Pyknosed Nuclei (%),[5],23%
same,Population Tubulin-Different-Phenotype (%),[5],19%
same,Total Cell Count,[5],196
same,Population Apoptotic (%),[6],85%
same,Population Fragmented Nuclei (%),[6],34%
same,Population Healthy Nuclei (%),[6],44%
same,Population Hoechst High Intensity Objects (%),[6],8%
same,Population Membrane Permeable-Phenotype (%),[6],25%
same,Population Mitochondria Different-Phenotype (%),[6],28%
same,Population Mitotic Cells (%),[6],14%
same,Population Normal (%),[6],91%
same,Population Pyknosed Nuclei (%),[6],21%
same,Population Tubulin-Different-Phenotype (%),[6],27%
same,Total Cell Count,[6],144
same,Population Apoptotic (%),[7],68%
same,Population Fragmented Nuclei (%),[7],36%
same,Population Healthy Nuclei (%),[7],43%
same,Population Hoechst High Intensity Objects (%),[7],3%
same,Population Membrane Permeable-Phenotype (%),[7],53%
same,Population Mitochondria Different-Phenotype (%),[7],59%
same,Population Mitotic Cells (%),[7],31%
same,Population Normal (%),[7],96%
same,Population Pyknosed Nuclei (%),[7],20%
same,Population Tubulin-Different-Phenotype (%),[7],59%
same,Total Cell Count,[7],220
same,Population Apoptotic (%),[8],92%
same,Population Fragmented Nuclei (%),[8],20%
same,Population Healthy Nuclei (%),[8],40%
same,Population Hoechst High Intensity Objects (%),[8],10%
same,Population Membrane Permeable-Phenotype (%),[8],59%
same,Population Mitochondria Different-Phenotype (%),[8],65%
same,Population Mitotic Cells (%),[8],7%
same,Population Normal (%),[8],89%
same,Population Pyknosed Nuclei (%),[8],38%
same,Population Tubulin-Different-Phenotype (%),[8],81%
same,Total Cell Count,[8],121
same,Population Apoptotic (%),[9],93%
same,Population Fragmented Nuclei (%),[9],35%
same,Population Healthy Nuclei (%),[9],32%
same,Population Hoechst High Intensity Objects (%),[9],8%
same,Population Membrane Permeable-Phenotype (%),[9],16%
same,Population Mitochondria Different-Phenotype (%),[9],12%
same,Population Mitotic Cells (%),[9],6%
same,Population Normal (%),[9],91%
same,Population Pyknosed Nuclei (%),[9],32%
same,Population Tubulin-Different-Phenotype (%),[9],9%
same,Total Cell Count,[9],246
same,Population Apoptotic (%),[10],88%
same,Population Healthy Nuclei (%),[10],30%
same,Population Membrane Permeable-Phenotype (%),[10],38%
same,Population Mitochondria Different-Phenotype (%),[10],17%
same,Population Mitotic Cells (%),[10],11%
same,Population Pyknosed Nuclei (%),[10],34%
same,Population Tubulin-Different-Phenotype (%),[10],27%
same,Total Cell Count,[10],170
same,Population Apoptotic (%),[11],100%
same,Population Fragmented Nuclei (%),[11],47%
same,Population Healthy Nuclei (%),[11],22%
same,Population Hoechst High Intensity Objects (%),[11],11%
same,Population Membrane Permeable-Phenotype (%),[11],39%
same,Population Mitochondria Different-Phenotype (%),[11],39%
same,Population Mitotic Cells (%),[11],0%
same,Population Normal (%),[11],88%
same,Population Pyknosed Nuclei (%),[11],29%
same,Population Tubulin-Different-Phenotype (%),[11],43%
same,Total Cell Count,[11],246
same,Population Apoptotic (%),[12],98%
same,Population Fragmented Nuclei (%),[12],45%
same,Population Healthy Nuclei (%),[12],8%
same,Population Hoechst High Intensity Objects (%),[12],14%
same,Population Membrane Permeable-Phenotype (%),[12],80%
same,Population Mitochondria Different-Phenotype (%),[12],50%
same,Population Mitotic Cells (%),[12],1%
same,Population Normal (%),[12],85%
same,Population Pyknosed Nuclei (%),[12],45%
same,Population Tubulin-Different-Phenotype (%),[12],80%
same,Total Cell Count,[12],138
